Laboratory results: ChEMBL document CHEMBL1123779, “Modifications of primaquine as antimalarials. 4. 5-Alkoxy derivatives of primaquine” (J Med Chem, 1987)

Experiments:
Plasmodium cynomolgi [1] = assay: Cures in Plasmodium cynomolgi infected Rhesus monkeys (Macaca mulatta) on 0.316 mg/kg/day after 7 days; cures 2 of 2; format: functional
Plasmodium cynomolgi [2] = assay: Cures in Plasmodium cynomolgi infected Rhesus monkeys (Macaca mulatta) on 1 mg/kg/day after 7 days; cured 3 of 3; format: functional
Plasmodium cynomolgi [3] = assay: Cures in Plasmodium cynomolgi infected Rhesus monkeys (Macaca mulatta) on 10.0 mg/kg/day after 7 days; cured 1 of 1; format: functional
Plasmodium cynomolgi [4] = assay: Cures in Plasmodium cynomolgi infected Rhesus monkeys (Macaca mulatta) on 0.1 mg/kg/day after 7 days (x7); cured 0 of 2; format: functional
Mus musculus [5] = assay: Suppressive blood schizonticidal antimalarial activity evaluated in the trophozoite-induced Plasmodium berghei infection in mice (Mus musculus) at a dose 320 mg/kg given as no. of toxic deaths; format: functional
Outline: (§1)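 Rane Laboratory mouse test with blood-induced P. berghei infection, five mice per group. Toxic deaths are deaths occurring before the 6th day postinfection.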

Plasmodium berghei [6] = assay: (§2) Suppressive blood schizonticidal antimalarial activity evaluated in the trophozoite-induced Plasmodium berghei infection in mice (Mus musculus) at a dose 640 mg/kg given as number of toxic deaths; format: toxicity, organism-based; design: dose 640 mg/kg; conditions: in vivo; outline: as §1
Mus musculus [7] = assay: (§3) Suppressive blood schizonticidal antimalarial activity evaluated in the trophozoite-induced Plasmodium berghei infection in mice (Mus musculus) at a dose 80 mg/kg; format: ADME, organism-based; design: dose 80 mg/kg; conditions: in vivo
Outline: (§4)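 Run at the Rane Laboratory in mice infected with blood-induced P. berghei, five animals per group. Activity is the increase in mean survival time over untreated infected controls. A compound counts as active when treated-group MST is more than twice the control MST. Cures are mice surviving at 60 days postinfection.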

Plasmodium berghei [8] = assay: Blood schizonticidal antimalarial activity in the trophozoite-induced Plasmodium berghei infection in mice (Mus musculus) at 20 mg/kg; format: functional; design: unit not given beside the values; outline: as §4
Mus musculus [9] = assay: Suppressive blood schizonticidal antimalarial activity evaluated in the trophozoite-induced Plasmodium berghei infection in mice (Mus musculus) at a dose 10 mg/kg; format: functional; outline: as §4
Mus musculus [10] = assay: Suppressive blood schizonticidal antimalarial activity evaluated in the trophozoite-induced Plasmodium berghei infection in mice (Mus musculus) at a dose 40 mg/kg; format: functional; design: unit not given beside the values; outline: as §4
Mus musculus [11] = assay: (§5) Suppressive blood schizonticidal antimalarial activity evaluated in the trophozoite-induced Plasmodium berghei infection in mice (Mus musculus) at a dose 160 mg/kg; format: ADME, organism-based; design: dose 160 mg/kg; conditions: in vivo; outline: as §4
Plasmodium cynomolgi [12] = assay: Cures in Plasmodium cynomolgi infected Rhesus monkeys (Macaca mulatta) on 0.316 mg/kg/day after 7 days; cured 1 of 2; format: functional
Plasmodium cynomolgi [13] = assay: Cures in Plasmodium cynomolgi infected Rhesus monkeys (Macaca mulatta) on 1 mg/kg/day after 7 days; cured 1 of 1; format: functional
Mus musculus [14] = assay: as §2; format: ADME, organism-based; design: dose 640 mg/kg; conditions: in vivo; outline: as §1
Mus musculus [15] = assay: Suppressive blood schizonticidal antimalarial activity evaluated in the trophozoite-induced Plasmodium berghei infection in mice (Mus musculus) at a dose 160 mg/kg given as no. of toxic deaths; format: functional; outline: as §1
Mus musculus [16] = assay: as §3; format: functional; design: unit not given beside the values; outline: as §4
Plasmodium cynomolgi [17] = assay: Cures in Plasmodium cynomolgi infected Rhesus monkeys (Macaca mulatta) on 0.316 mg/kg/day after 7 days; cured 0 of 2; format: functional
Plasmodium cynomolgi [18] = assay: Cures in Plasmodium cynomolgi infected Rhesus monkeys (Macaca mulatta) on 1 mg/kg/day after 7 days; cured 0 of 2; format: functional
Plasmodium cynomolgi [19] = assay: Cures in Plasmodium cynomolgi infected Rhesus monkeys (Macaca mulatta) on 10.0 mg/kg/day after 7 days; cured 2 of 2; format: functional
Mus musculus [20] = assay: Suppressive blood schizonticidal antimalarial activity evaluated in the trophozoite-induced Plasmodium berghei infection in mice (Mus musculus) at a dose 640 mg/kg given as no. of cures; format: functional
Outline: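 Run at the Rane Laboratory with blood-induced P. berghei infections in mice, five animals per group. A cure is a mouse surviving to 60 days postinfection. Deaths before day 6 are recorded separately as toxic deaths. Activity is scored from the increase in mean survival time over untreated controls, and counts as active when treated MST is more than twice control MST.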

Mus musculus [21] = assay: Suppressive blood schizonticidal antimalarial activity evaluated in the trophozoite-induced Plasmodium berghei infection in mice (Mus musculus) at a dose 320 mg/kg; format: functional; outline: as §4
Mus musculus [22] = assay: as §5; format: functional; outline: as §4

CCCOc1c(OC)cc(NC(C)CCCN)c2ncccc12 (stereo not given) showed a Cures/no. of animals (Plasmodium cynomolgi [1]) of 2, a Cures/no. of animals (Plasmodium cynomolgi [2]) of 3 and a Cures/no. of animals (Plasmodium cynomolgi [3]) of 1. The Cures/no. of animals (Plasmodium cynomolgi [4]) was 0, the Toxic deaths (Mus musculus [5]) was 5 and the Toxic deaths (Plasmodium berghei [6]) was 5. The Toxic deaths (Mus musculus [7]) was 1, the “Delta MST” value (Plasmodium berghei [8]) was 4.5 and the “Delta MST” value (Mus musculus [9]) was 3.7. The “Delta MST” value (Mus musculus [10]) was 8.3 and the Toxic deaths (Mus musculus [11]) was 5.

CCCCCOc1c(OC)cc(NC(C)CCCN)c2ncccc12 (stereo not given) gave a Cures/no. of animals (Plasmodium cynomolgi [12]) of 1, a Cures/no. of animals (Plasmodium cynomolgi [13]) of 1 and a Cures/no. of animals (Plasmodium cynomolgi [4]) of 0. For the same compound, the Toxic deaths (Mus musculus [14]) was 2, the Toxic deaths (Mus musculus [15]) was 4 and the Toxic deaths (Mus musculus [5]) was 5. The “Delta MST” value (Plasmodium berghei [8]) was 4.7, the “Delta MST” value (Mus musculus [9]) was 4.3 and the “Delta MST” value (Mus musculus [10]) was 6.1. For the same compound, the “Delta MST” value (Mus musculus [16]) was 4.7.

Compound COc1cc(NC(C)CCCN)c2nccc(C)c2c1 (stereo not given) has a Cures/no. of animals (Plasmodium cynomolgi [17]) of 0, a Cures/no. of animals (Plasmodium cynomolgi [18]) of 2 and a Cures/no. of animals (Plasmodium cynomolgi [19]) of 2. The Cures (Mus musculus [20]) was 3, the “Delta MST” value (Plasmodium berghei [8]) was 3.1 and the “Delta MST” value (Mus musculus [21]) was 10. For the same compound, the “Delta MST” value (Mus musculus [22]) was 9, the “Delta MST” value (Mus musculus [10]) was 4.9 and the “Delta MST” value (Mus musculus [16]) was 5.5.
